Experimental data as given in PubChem BioAssay.
Activity calls are given as the source filed them.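 Rule for the calls, unless noted: active = visually confirmed hit in the image check and inhibition above 20%; inconclusive = visually confirmed hit but inhibition not above 20%; inactive = no visual hit in the image check.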

Assays:
[1] = inhibitors of TNFa-induced NFkB p65 translocation, primary screen, imaging, HUVEC, MLSMR starter and 10KST1 sets (AID 438;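 active = inhibition above 20% together with a positive visual image hit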;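 note: compound added about 3h40 before a 20 min TNFalpha stimulation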;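 for inhibition: signal is the nuclear over cytoplasmic p65 intensity ratio per well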); settings: HUVEC TNFa-induced p65 nuclear translocation; cell count: measured here: nuclei count (cytotoxicity indicator), at 2.08 µM; inhibition: at 2 µM, stronger effect = higher value, 0% TNFa-plus-vehicle, 100% no-TNFa wells
[2] = inhibitors of mutant huntingtin aggregation, primary screen, imaging, exon1htt(103Q)mCFP cells, high-content imaging (AID 483;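 active = visual image review flags a hit and inhibition of aggregation exceeds 20%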;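 note: compound exposure lasted 3 days before fixation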;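 for nuclei count: percent of the per-plate median nuclei count of sample wells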); settings: exon1htt(103Q)mCFP cell line, aggregate imaging, at 2 µM; inhibition of aggregation: stronger effect = higher value; nuclei count: measured here: cell count, toxicity
[3] = inhibitors of E-selectin induction by TNFa, primary screen, imaging, HUVEC, immunofluorescence, MLSMR starter and 10KST1 sets (AID 487); settings: HUVEC TNFalpha-induced E-selectin immunofluorescence imaging, at 2 µM; inhibition: stronger effect = higher value; nuclei count: measured here: cell number, toxicity;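 for inhibition: signal is fraction of cell area covered by stained E-selectin grains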;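 for nuclei count: 100% = median nuclei count of all wells on the same plate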
[4] = target: Voltage-gated potassium channel subunit beta-2 (Rattus norvegicus) (UniProt P62483); assay: KvBeta enzyme negative modulators, primary screen, biochemical, NADPH fluorescence (AID 622;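 active = fluorescence slope higher than the sample average by over 3 SD, cut at about -0.22 in these data, passing the limit was not always enough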;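 note: slope of raw intensity against log time taken from 70 to 1610 s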); settings: recombinant KvBeta, 4-cyanobenzaldehyde reduction, at 10 µM, stronger effect = higher value
[5] = target: Voltage-gated potassium channel subunit beta-2 (Rattus norvegicus) (UniProt P62483); assay: KvBeta positive modulators, primary screen, biochemical, NADPH fluorescence (AID 623;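 active = NADPH fluorescence slope more negative than the mean of all samples by about 3 SD, 99.7% confidence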;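 note: fluorescence intensity change per second fitted from 20 to 320 s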); settings: Recombinant KvBeta, NADPH fluorescence decrease slope, 10 min; at 10 µM; stronger effect = lower value
[6] = target: Muscarinic acetylcholine receptor M4 (Homo sapiens) (UniProt P08173); assay: compounds altering M4/GIRK thallium flux, either direction, primary screen, M4 allosteric agonist project, cell-based, HEK293 M4/GIRK, BTC-AM (AID 625;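 active = fluorescence slope after compound addition differing from the mean of all tested samples at 99.7% confidence, mostly higher but some lower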;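 note: thallium influx through GIRK channels coupled to M4 in HEK293 cells with BTC-AM dye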); settings: at 10 µM, actives lie on both sides
Method in brief: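 assay system = HEK293 cells with M4 receptor and GIRK channels | medium = pH 7.3 thallium assay buffer | doses = 10 µM final, single point | timing = cells overnight at 37 °C, BTC-AM loading 1 h, reads 2 min total | signal = BTC-AM fluorescence, 1 Hz kinetic reads | read-out = post-addition slope, 15–24 s, of baseline-normalized fluorescence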

[7] = inhibitors of Sendai virus-induced IRF3 signaling, primary screen, TLR/RLR signaling modifier project, cell-based, Sendai virus stimulus, luciferase, 10K MLSCN set (AID 602276;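 active = inhibition at or above 50% at 10 µM; inactive = inhibition below 50%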;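 note: firefly luciferase from ISG56 promoter only with Renilla not read in this screen; 0% = Sendai virus plus DMSO and 100% = medium plus DMSO without virus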); settings: HEK293 RL24 IRF3 luciferase reporter, at 10 µM, stronger effect = higher value
[8] = inhibitors of poly I:C-induced TLR3 signaling, primary screen, cell-based, poly I:C stimulus, luciferase, 10K MLSCN set (AID 602277;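 active = inhibition of the reporter signal at or above 50%; inactive = inhibition below 50%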); settings: HEK293-TLR3 RL24 IRF3 luciferase reporter, at 10 µM, stronger effect = higher value

Chain of Voltage-gated potassium channel subunit beta-2 (Rattus norvegicus) (P62483 whole entry, looked up): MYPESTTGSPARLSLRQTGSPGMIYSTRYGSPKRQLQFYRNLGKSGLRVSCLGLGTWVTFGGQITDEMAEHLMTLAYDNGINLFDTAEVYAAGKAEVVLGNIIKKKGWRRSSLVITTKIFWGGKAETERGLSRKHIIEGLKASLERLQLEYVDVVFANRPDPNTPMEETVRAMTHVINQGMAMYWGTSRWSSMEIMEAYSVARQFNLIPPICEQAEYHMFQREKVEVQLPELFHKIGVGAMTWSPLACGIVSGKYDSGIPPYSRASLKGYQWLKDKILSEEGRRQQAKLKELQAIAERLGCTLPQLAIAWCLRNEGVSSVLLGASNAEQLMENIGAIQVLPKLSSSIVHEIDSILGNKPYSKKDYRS
Chain of Muscarinic acetylcholine receptor M4 (Homo sapiens) (P08173 whole entry, looked up): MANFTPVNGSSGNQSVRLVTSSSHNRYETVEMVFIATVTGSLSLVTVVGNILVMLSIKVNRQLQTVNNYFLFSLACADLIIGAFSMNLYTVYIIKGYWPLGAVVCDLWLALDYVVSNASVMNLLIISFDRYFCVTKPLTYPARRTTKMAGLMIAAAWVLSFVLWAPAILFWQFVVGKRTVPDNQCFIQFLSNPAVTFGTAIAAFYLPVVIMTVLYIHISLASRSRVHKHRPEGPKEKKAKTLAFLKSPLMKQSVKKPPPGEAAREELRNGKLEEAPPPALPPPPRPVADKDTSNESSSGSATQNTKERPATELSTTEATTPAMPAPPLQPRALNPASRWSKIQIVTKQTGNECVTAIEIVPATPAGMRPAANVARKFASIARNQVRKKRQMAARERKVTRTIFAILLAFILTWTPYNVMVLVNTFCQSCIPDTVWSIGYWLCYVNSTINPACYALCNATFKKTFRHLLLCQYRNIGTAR

| SMILES | cell count [1] | inhibition [1] | inhibition of aggregation [2] | nuclei count [2] | inhibition [3] | nuclei count [3] | fluorescence slope [4] | NADPH fluorescence slope [5] | fluorescence slope [6] | inhibition [7] | inhibition [8] |
| --- | --- | --- | --- | --- | --- | --- | --- | --- | --- | --- | --- |
| O=c1c2ccccc2nc(-c2cccc(Cl)c2)n1O | 333 | 11.6% (inactive) | 0.5% (inactive) | 102% | -4.3% (inactive) | 112% | -0.453 (inactive) | -3.1e-05 (inactive) | 0.0197 (active) | 17.4% (inactive) | 6.85% (inactive) |
| CC(C)CCn1c(SCC#N)nc2c(sc3ccccc32)c1=O | 718 | -3.6% (inactive) | 0.6% (inactive) | 117% | -60.1% (inactive) | 119% | -0.485 (inactive) | -2.4e-05 (inactive) | 0.00662 (inactive) | 6.8% (inactive) | 14.8% (inactive) |
| CCOc1ccc(OCC)c(NC(=O)C2CCN(S(=O)(=O)c3cnc[nH]3)CC2)c1 | 377 | -1.3% (inactive) | -15.6% (inactive) | 101% | 22.9% (inactive) | 80.4% | -0.572 (inactive) | -2.9e-05 (inactive) | 0.00665 (inactive) | 4.79% (inactive) | 10.8% (inactive) |
| CCn1c(SCC(N)=O)nc2c1c(=O)n(C)c(=O)n2C | 226 | 4.9% (inactive) | 20.7% (inactive) | 80.1% | -57.2% (inactive) | 152% | -0.422 (inactive) | 2.5e-05 (inactive) | 0.00578 (inactive) | 17.5% (inactive) | 21.1% (inactive) |
| CN(C)c1nc(N)nc(CSc2nnnn2-c2cccc3ccccc23)n1 | 627 | -10.4% (inactive) | 27.3% (inactive) | 71.9% | -69.3% (inactive) | 103% | -0.463 (inactive) | -3.9e-05 (inactive) | 0.00537 (inactive) | 18.6% (inactive) | 14.8% (inactive) |
| O=C(Cn1cnc2c(nnn2-c2ccc(F)cc2)c1=O)NCc1ccco1 | 657 | 9.2% (inactive) | -33.9% (inactive) | 78.6% | -8.8% (inactive) | 122% | -0.596 (inactive) | -4.4e-06 (inactive) | 0.00537 (inactive) | 5.73% (inactive) | 12% (inactive) |
| CCSc1nnc(NC(=O)c2ccc(C)o2)s1 | 603 | -10.7% (inactive) | 21.1% (inactive) | 96.3% | 11.4% (inactive) | 96.3% | -0.531 (inactive) | -4e-05 (inactive) | 0.00557 (inactive) | -41.5% (inactive) | -89% (inactive) |
| O=C(CN1C(=O)c2cccc3cccc1c23)NCC1CCCO1 (stereo not drawn) | 356 | 20.1% (inactive) | 13.2% (inactive) | 79.5% | -58% (inactive) | 102% | -0.433 (inactive) | -4.9e-05 (inactive) | 0.00404 (inactive) | -5.13% (inactive) | -11.1% (inactive) |
